Measurements: ChEMBL document CHEMBL4422662, “Chemical Control of Mammalian Circadian Behavior through Dual Inhibition of Casein Kinase Iα and δ” (J Med Chem, 2019)
Active and inactive are the calls of the source. The calls are words filed in the database; no cut-off is given here.

Columns and labels:
[1] = target: T1, Casein kinase I isoform alpha/delta (Homo sapiens) (UniProt P48730+P48729); assay: Inhibition of CK1alpha/CK1delta in human U2OS cells co-expressing Bmal1-dLuc assessed as modulation circadian clock by measuring drug level causing 5 hrs circadian period lengthening measured every 100 mins by luminescence assay; assay type: cell-based
T1 sequence (P48729 whole entry, looked up, canonical isoform): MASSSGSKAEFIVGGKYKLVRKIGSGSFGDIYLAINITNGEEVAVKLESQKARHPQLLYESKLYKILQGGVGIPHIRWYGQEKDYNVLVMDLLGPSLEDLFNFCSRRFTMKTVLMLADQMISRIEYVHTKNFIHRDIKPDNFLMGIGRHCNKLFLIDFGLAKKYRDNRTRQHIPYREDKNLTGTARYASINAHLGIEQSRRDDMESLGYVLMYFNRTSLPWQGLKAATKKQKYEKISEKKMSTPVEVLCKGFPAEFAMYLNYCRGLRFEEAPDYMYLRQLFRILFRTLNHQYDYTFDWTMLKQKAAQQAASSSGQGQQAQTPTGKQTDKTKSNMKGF
T1 sequence (P48730 whole entry, looked up, canonical isoform): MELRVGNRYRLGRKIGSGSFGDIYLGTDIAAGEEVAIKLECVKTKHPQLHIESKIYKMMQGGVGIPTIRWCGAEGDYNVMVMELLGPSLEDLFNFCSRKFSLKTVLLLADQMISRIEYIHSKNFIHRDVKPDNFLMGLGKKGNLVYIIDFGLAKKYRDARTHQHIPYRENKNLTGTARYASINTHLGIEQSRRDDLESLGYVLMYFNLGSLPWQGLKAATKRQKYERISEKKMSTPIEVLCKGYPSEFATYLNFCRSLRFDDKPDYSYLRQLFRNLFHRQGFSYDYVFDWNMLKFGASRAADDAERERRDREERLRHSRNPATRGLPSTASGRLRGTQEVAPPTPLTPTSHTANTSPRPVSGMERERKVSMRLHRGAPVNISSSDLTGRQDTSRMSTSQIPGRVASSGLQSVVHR
How it was run: (§1)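 Bmal1-dLuc U2OS cells seeded at 2000 per well and grown 2 days in DMEM/10% FBS. Explant medium with 1 mM luciferin, 10 mM HEPES and 2% B27 (pH 7.2) added, with compounds at 8 μM to 1 nM (3-fold dilutions, final 0.7% DMSO). Luminescence read every 100 min. Period obtained by curve fitting, excluding the first 20 h. Value is the concentration giving the stated lengthening; mean of at least two independent determinations.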

[2] = target: T1, Casein kinase I isoform alpha/delta (Homo sapiens); assay: Inhibition of CK1alpha/CK1delta in human U2OS cells co-expressing Bmal1-dLuc assessed as modulation circadian clock by measuring drug level causing 1 hr circadian period lengthening measured every 100 mins by luminescence assay; assay type: cell-based; how it was run: as §1
[3] = target: Cyclin-dependent kinase 7 (Homo sapiens) (UniProt P50613); assay: Inhibition of CDK7 (unknown origin) at 5 uM relative to control
Cyclin-dependent kinase 7 (Homo sapiens), sequence (P50613 whole entry, the tested form may be a part, canonical isoform): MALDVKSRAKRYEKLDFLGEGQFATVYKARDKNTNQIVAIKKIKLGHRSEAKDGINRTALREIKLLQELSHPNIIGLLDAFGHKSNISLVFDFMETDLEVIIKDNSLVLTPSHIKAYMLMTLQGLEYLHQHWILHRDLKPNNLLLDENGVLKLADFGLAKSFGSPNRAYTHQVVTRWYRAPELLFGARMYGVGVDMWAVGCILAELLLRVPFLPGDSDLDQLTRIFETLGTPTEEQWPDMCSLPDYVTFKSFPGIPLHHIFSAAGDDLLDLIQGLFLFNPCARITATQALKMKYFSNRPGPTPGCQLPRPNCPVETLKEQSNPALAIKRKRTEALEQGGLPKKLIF

[4] = target: T2, Casein kinase I isoform delta (Homo sapiens, UniProt P48730); assay: Inhibition of recombinant N-terminal human GST-tagged CK1delta (1 to 294 residues) expressed in Escherichia coli at 5 uM using RKKKAEpSVASLTSQCSYSS peptide as substrate after 3 hrs by kinase-glo luminescent assay relative to control
Target sequence in this assay (P48730 whole entry, looked up, the tested form may be a part, canonical isoform): as the sequence (P48730 whole entry, looked up, canonical isoform) above

[5] = target: T3, Casein kinase I isoform alpha (Homo sapiens, UniProt P48729); assay: Inhibition of recombinant full length human GST-tagged CK1apha expressed in baculovirus at 5 uM using peptide as substrate after 3 hrs by kinase-glo luminescent assay
Target sequence in this assay (P48729 2-337 limits assumed): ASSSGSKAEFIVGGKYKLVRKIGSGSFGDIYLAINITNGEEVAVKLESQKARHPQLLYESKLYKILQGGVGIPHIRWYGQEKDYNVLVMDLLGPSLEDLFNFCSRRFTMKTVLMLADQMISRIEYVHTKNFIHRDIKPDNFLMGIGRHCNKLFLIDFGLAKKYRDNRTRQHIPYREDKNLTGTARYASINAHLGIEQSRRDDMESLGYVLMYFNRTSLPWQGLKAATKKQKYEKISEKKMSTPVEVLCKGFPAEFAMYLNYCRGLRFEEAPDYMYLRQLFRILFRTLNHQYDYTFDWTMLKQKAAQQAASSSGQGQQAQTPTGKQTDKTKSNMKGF

Mus musculus [6] = assay: Modulation of circadian rhythms in C57BL/6J mouse assessed as lengthening of time period of circadian behavior at 5 mM administered via infusion using osmotic pump by passive infrared sensor analysis; assay type: functional
How it was run: (§2)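 Male C57BL/6J mice, 8 weeks old, entrained to 12 h light:12 h dark and then released into constant darkness. Drug infused continuously into the lateral ventricle by osmotic mini-pump via a stereotaxic cannula (0.2 mm anterior, 1.4 mm lateral, 2.2 mm deep). Artificial cerebrospinal fluid infusion served as control, with buffer infusion afterwards. Movement recorded each minute by passive infrared sensor to derive period.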

Mus musculus [7] = assay: Reversible modulation of circadian rhythms in C57BL/6J mouse assessed as lengthening of time period of circadian behavior at 5 mM administered via infusion using osmotic pump followed buffer infusion by passive infrared sensor analysis; assay type: functional, organism-based; how it was run: as §2
[8] = target: T4, Cyclin-dependent kinase 2 (Homo sapiens, UniProt P24941); assay: Inhibition of CDK2 (unknown origin) after 3 hrs by kinase-glo luminescent assay relative to control
[9] = target: Casein kinase I isoform epsilon (Homo sapiens) (UniProt P49674); assay: Inhibition of CK1epsilon (unknown origin) at 5 uM relative to control
[10] = target: SRSF protein kinase 1 (Homo sapiens) (UniProt Q96SB4); assay: Inhibition of SRPK1 (unknown origin) at 5 uM relative to control
[11] = target: T2, Casein kinase I isoform delta; assay: Inhibition of recombinant N-terminal human GST-tagged CK1delta (1 to 294 residues) expressed in Escherichia coli using RKKKAEpSVASLTSQCSYSS peptide as substrate after 3 hrs by kinase-glo luminescent assay relative to control
How it was run: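 CKI buffer: 40 mM Tris, 10 mM MgCl2, 0.5 mM DTT, 0.1 mg/mL BSA, pH 7.5. Compound added first (final 5% DMSO), then ATP to a final 5 μM. Incubated 30 °C for 3 h; remaining ATP read by Kinase-Glo luminescence.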
Target sequence in this assay (P48730 whole entry, the tested form may be a part, canonical isoform): as the sequence (P48730 whole entry, looked up, canonical isoform) above

[12] = target: T3, Casein kinase I isoform alpha; assay: Inhibition of recombinant full length human GST-tagged CK1apha expressed in baculovirus using peptide as substrate after 3 hrs by kinase-glo luminescent assay
How it was run: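 Reaction held 1 ng/μL CKIα and 50 μM CKI peptide substrate in CKI buffer (40 mM Tris, 10 mM MgCl2, 0.5 mM DTT, 0.1 mg/mL BSA, pH 7.5). Final 5% DMSO from compound. Started with ATP (final 5 μM). Ran 3 h at 30 °C, then Kinase-Glo reagent added and luminescence recorded.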
Target sequence in this assay (P48729 whole entry, the tested form may be a part, canonical isoform): as the sequence (P48729 whole entry, looked up, canonical isoform) above

CDK7/Cyclin H/MNAT1 = CDK7/Cyclin H/MNAT1 (Homo sapiens, UniProt P50613); assay: Inhibition of recombinant full length C-terminal human His-tagged CDK7/cyclin H/N-terminal MAT1 expressed in baculovirus expression system using Cdk7/9 peptide as substrate after 3 hrs by kinase-glo luminescent assay relative to control
CDK7/Cyclin H/MNAT1, sequence (P51946 whole entry): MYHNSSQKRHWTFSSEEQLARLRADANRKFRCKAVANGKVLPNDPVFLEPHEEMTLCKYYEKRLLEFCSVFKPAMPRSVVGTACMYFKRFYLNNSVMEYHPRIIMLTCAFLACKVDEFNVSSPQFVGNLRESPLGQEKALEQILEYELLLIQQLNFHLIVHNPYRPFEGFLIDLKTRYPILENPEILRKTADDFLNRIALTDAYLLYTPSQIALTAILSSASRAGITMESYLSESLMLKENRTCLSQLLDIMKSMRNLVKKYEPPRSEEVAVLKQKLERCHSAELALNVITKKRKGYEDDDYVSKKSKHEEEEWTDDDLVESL
CDK7/Cyclin H/MNAT1, sequence (P50613 whole entry): as the sequence (P50613 whole entry, the tested form may be a part, canonical isoform) above
CDK7/Cyclin H/MNAT1, sequence (P51948 whole entry, further chain): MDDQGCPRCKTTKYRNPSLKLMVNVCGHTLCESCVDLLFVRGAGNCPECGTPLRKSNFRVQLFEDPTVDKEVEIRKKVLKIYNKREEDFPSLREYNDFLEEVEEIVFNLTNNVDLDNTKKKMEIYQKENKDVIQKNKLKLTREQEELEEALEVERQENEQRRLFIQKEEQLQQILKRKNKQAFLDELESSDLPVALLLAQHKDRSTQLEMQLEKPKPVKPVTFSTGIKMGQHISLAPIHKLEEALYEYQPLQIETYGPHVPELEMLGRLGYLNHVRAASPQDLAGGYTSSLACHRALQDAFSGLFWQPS
How it was run: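 CDK7 used at 5 ng/μL with 100 μM Cdk7/9 peptide substrate in CKI buffer (40 mM Tris, 10 mM MgCl2, 0.5 mM DTT, 0.1 mg/mL BSA, pH 7.5). ATP start at final 5 μM, 30 °C for 3 h, Kinase-Glo luminescence read-out.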

[13] = target: SRSF protein kinase 2 (Homo sapiens) (UniProt P78362); assay: Inhibition of SRPK2 (unknown origin) at 5 uM relative to control
[14] = target: T5, Casein kinase I isoform alpha-like (Homo sapiens) (UniProt Q8N752); assay: Inhibition of CK1alpha-like protein (unknown origin) at 5 uM relative to control
T5 sequence (whole entry): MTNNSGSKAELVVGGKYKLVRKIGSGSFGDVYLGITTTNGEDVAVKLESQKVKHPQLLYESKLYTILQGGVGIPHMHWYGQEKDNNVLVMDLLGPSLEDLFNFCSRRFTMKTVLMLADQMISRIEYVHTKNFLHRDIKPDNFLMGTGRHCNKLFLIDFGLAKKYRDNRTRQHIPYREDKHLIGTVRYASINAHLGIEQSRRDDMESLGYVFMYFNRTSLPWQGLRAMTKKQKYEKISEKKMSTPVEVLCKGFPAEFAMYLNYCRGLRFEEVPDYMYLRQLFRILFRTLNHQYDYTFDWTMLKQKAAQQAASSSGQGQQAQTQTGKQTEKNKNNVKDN

[15] = target: Cyclin-dependent kinase 6 (Homo sapiens) (UniProt Q00534); assay: Inhibition of CDK6 (unknown origin) at 5 uM relative to control
Cyclin-dependent kinase 6 (Homo sapiens), sequence (Q00534 whole entry, the tested form may be a part): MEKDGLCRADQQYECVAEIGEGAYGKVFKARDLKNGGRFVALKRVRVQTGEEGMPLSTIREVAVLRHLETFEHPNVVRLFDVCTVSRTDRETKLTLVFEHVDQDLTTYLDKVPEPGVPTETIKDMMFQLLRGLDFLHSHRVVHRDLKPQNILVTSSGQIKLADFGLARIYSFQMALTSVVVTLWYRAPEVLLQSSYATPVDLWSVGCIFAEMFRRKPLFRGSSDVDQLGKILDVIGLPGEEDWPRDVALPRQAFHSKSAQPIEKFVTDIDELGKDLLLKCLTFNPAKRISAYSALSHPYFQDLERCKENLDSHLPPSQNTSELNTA

Mus musculus [16] = assay: Modulation of circadian rhythms in C57BL/6J mouse assessed as lengthening of time period of circadian behavior at 15 mM administered via infusion using osmotic pump by passive infrared sensor analysis; assay type: functional; how it was run: as §2
[17] = target: T2, Casein kinase I isoform delta; assay: Inhibition of CK1delta (unknown origin) at 5 uM relative to control
Target sequence in this assay (P48730 whole entry, looked up, the tested form may be a part, canonical isoform): as the sequence (P48730 whole entry, looked up, canonical isoform) above

[18] = target: T3, Casein kinase I isoform alpha; assay: Inhibition of CK1apha (unknown origin) at 5 uM relative to control
Target sequence in this assay (P48729 2-337 limits assumed): as the sequence (P48729 2-337 limits assumed) above

[19] = target: Dual specificity protein kinase CLK2 (Homo sapiens) (UniProt P49760); assay: Inhibition of CLK2 (unknown origin) at 5 uM relative to control
Dual specificity protein kinase CLK2 (Homo sapiens), sequence (P49760 whole entry, looked up): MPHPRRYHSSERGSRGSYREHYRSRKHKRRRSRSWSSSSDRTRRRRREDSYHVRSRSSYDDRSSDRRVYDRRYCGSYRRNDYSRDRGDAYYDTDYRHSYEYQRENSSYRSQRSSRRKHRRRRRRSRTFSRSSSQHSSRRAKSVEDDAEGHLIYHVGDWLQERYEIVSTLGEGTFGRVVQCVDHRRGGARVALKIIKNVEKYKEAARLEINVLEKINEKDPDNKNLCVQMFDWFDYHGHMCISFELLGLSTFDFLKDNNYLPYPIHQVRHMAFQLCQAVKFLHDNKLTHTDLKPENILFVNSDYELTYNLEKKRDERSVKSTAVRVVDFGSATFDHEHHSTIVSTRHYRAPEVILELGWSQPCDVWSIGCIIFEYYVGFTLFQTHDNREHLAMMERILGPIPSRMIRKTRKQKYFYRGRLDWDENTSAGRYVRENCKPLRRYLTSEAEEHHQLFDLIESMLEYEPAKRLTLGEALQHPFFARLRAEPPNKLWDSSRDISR

[20] = target: T6, Mitogen-activated protein kinase 1 (Homo sapiens, UniProt P28482); assay: Inhibition of N-terminal GST-tagged recombinant full-length human MAPK1 expressed in Escherichia coli using MBP1 as substrate after 3 hrs by kinase-glo luminescent assay relative to control
T6 sequence (P28482 whole entry): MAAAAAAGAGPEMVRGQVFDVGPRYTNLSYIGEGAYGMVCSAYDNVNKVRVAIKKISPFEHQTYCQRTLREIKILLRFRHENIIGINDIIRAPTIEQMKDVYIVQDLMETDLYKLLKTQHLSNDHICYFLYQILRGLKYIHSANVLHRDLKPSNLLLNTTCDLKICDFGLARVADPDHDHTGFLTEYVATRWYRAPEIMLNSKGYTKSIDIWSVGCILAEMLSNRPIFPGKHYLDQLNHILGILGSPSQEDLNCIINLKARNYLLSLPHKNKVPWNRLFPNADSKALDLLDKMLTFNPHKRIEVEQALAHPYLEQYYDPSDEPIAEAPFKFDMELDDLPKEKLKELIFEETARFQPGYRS
How it was run: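 MAPK1 assayed as ERK2 at 1.5 ng/μL with 0.8 μg/μL MBP. ERK buffer: 50 mM Tris, 10 mM MgCl2, 0.5 mM DTT, 1 mM EGTA, pH 7.5. Compound at final 5% DMSO, then ATP (final 5 μM). Incubated 3 h at 30 °C; Kinase-Glo luminescence.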

[21] = target: CDK7/Cyclin H/MNAT1 (Homo sapiens) (UniProt P51946+P50613+P51948); assay: Inhibition of recombinant full length C-terminal human His-tagged CDK7/cyclin H/N-terminal MAT1 expressed in baculovirus expression system at 5 uM using Cdk7/9 peptide as substrate after 3 hrs by kinase-glo luminescent assay relative to control
[22] = target: T6, Mitogen-activated protein kinase 1; assay: Inhibition of N-terminal GST-tagged recombinant full-length human MAPK1 expressed in Escherichia coli at 5 uM using MBP as substrate after 3 hrs by kinase-glo luminescent assay relative to control
Mus musculus [23] = assay: Modulation of circadian rhythms in C57BL/6J mouse assessed as lengthening of time period of circadian behavior at 3 mM administered via infusion using osmotic pump by passive infrared sensor analysis; assay type: functional; how it was run: as §2
Mus musculus [24] = assay: Modulation of circadian rhythms in C57BL/6J mouse assessed as lengthening of time period of circadian behavior at 1 mM administered via infusion using osmotic pump by passive infrared sensor analysis; assay type: functional; how it was run: as §2
[25] = target: T4, Cyclin-dependent kinase 2; assay: Inhibition of CDK2 (unknown origin) at 5 uM after 3 hrs by kinase-glo luminescent assay relative to control

Structure (SMILES)	EC [1]	EC [2]	other results
COc1nc(NCc2cccc(C(F)(F)F)c2)c2ncn(C(C)C)c2n1	2.39 µM	0.32 µM	–
CC(C1CC1)n1cnc2c(NCc3cccc(C(F)(F)F)c3)nc(NCCN(C)C)nc21 (centres undefined)	0.32 µM	0.022 µM	inhibition [3]: > 50%; inhibition [4]: Active; inhibition [5]: Active; Time (Mus musculus [6]): 0.15 h; Activity (Mus musculus [7]): Active; IC50 [8]: 37 µM; inhibition [9]: > 50%; inhibition [10]: Active; IC50 [11]: 3.6 µM; IC50 [12]: 1.8 µM; IC50 (CDK7/Cyclin H/MNAT1): 2.4 µM; inhibition [13]: Active; inhibition [14]: > 50%; inhibition [15]: > 50%; Time (Mus musculus [16]): 0.15 h; inhibition [17]: > 50%; inhibition [18]: > 50%; inhibition [19]: Active; IC50 [20]: 850 µM; inhibition [21]: Active
CC(C)Oc1nc(NCc2cccc(C(F)(F)F)c2)c2ncn(C(C)C)c2n1	2.75 µM	0.39 µM	–
CC(C)n1cnc2c(NCc3cccc(C(F)(F)F)c3)nc(NCCN(C)C)nc21	0.9 µM	0.09 µM	–
CC(C)n1cnc2c(NCc3cccc(C(F)(F)F)c3)nc(N3CCN(C)CC3)nc21	3.66 µM	0.9 µM	–
CC(C1CC1)n1cnc2c(NCc3cccc(C(F)(F)F)c3)ncnc21 (centres undefined)	0.9 µM	0.09 µM	–
CC(C)n1cnc2c(NCc3cccc(C(F)(F)F)c3)nc(NCCN)nc21	5.23 µM	0.58 µM	–
CC(C)n1cnc2c(NCc3cccc(C(F)(F)F)c3)nc(N3CCCN(C)CC3)nc21	5.8 µM	0.68 µM	–
CCCCOc1nc(NCc2cccc(C(F)(F)F)c2)c2ncn(C(C)C)c2n1	23.4 µM	6.39 µM	–
CC(C)n1cnc2c(NCc3cccc(C(F)(F)F)c3)nc(NCCN3CCOCC3)nc21	9.33 µM	1.65 µM	–
CC(C)n1cnc2c(NCc3cccc(C(F)(F)F)c3)nc(NC3CC3)nc21	3.04 µM	1.62 µM	–
CC[C@H](CO)Nc1nc(NCc2ccccc2)c2ncn(C(C)C)c2n1	9 µM	0.96 µM	–
COCC1CCCN1c1nc(NCc2cccc(C(F)(F)F)c2)c2ncn(C(C)C)c2n1 (centres undefined)	inactive	inactive	–
CC(C)n1cnc2c(NCc3cccc(C(F)(F)F)c3)nc(N3CCC(O)CC3)nc21	10.4 µM	1.98 µM	–
CC(C)n1cnc2c(NCc3cccc(C(F)(F)F)c3)nc(NCc3ccccc3)nc21	inactive	inactive	–
CC(C)n1cnc2c(NCc3cccc(C(F)(F)F)c3)ncnc21	3.4 µM	0.39 µM	inhibition [4]: > 30%; inhibition [5]: > 30%; Time (Mus musculus [6]): 0.1 h; IC50 [8]: 13 µM; IC50 [11]: 12 µM; inhibition [22]: > 30%; IC50 [12]: 12 µM; IC50 (CDK7/Cyclin H/MNAT1): 32 µM; Time (Mus musculus [23]): 0.1 h; Time (Mus musculus [16]): 0.15 h; Time (Mus musculus [24]): 0.05 h; inhibition [25]: > 30%; IC50 [20]: 59 µM; inhibition [21]: > 30%
CC(=O)N1CCN(c2nc(NCc3cccc(C(F)(F)F)c3)c3ncn(C(C)C)c3n2)CC1	5.7 µM	1.03 µM	–
CC(C1CC1)n1cnc2c(N(C)Cc3cccc(C(F)(F)F)c3)nc(NCCN(C)C)nc21 (centres undefined)	inactive	inactive	–
CC[C@H](CO)Nc1nc(NCc2cccc(C(F)(F)F)c2)c2ncn(C(C)C)c2n1	3.76 µM	0.38 µM	–
CC(C1CC1)n1cnc2c(OCc3cccc(C(F)(F)F)c3)nc(NCCN(C)C)nc21 (centres undefined)	inactive	inactive	–
